Experimental data reported in ChEMBL document CHEMBL1154191, “Evaluation of spirocyclic 3-(3-fluoropropyl)-2-benzofurans as sigma1 receptor ligands for neuroimaging with positron emission tomography” (J Med Chem, 2009).

What was measured:
[1] = system: Brain; test: Biodistribution in CD1 mouse brain assessed per gram of wet tissue at 400 to 600 kBq, iv after 30 mins post-injection by gamma counting; type: ADME, organism-based; conditions: in vivo, 0.5 h
In short: (§1)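 Female CD-1 mice (~8-12 weeks, 20-28 g) were fasted 24 h with free water. Conscious mice got 400-600 kBq [¹⁸F] tracer in saline by tail vein. At 5, 30, 60 or 120 min (n=4-5 per time) they were anesthetized, blood and urine sampled, then killed by cervical dislocation. Organs were weighed and γ-counted, giving % ID/g wet tissue.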

[2] = Biodistribution in CD1 mouse gonad assessed per gram of wet tissue at 400 to 600 kBq, iv after 5 mins post-injection by gamma counting; type: ADME, organism-based; conditions: in vivo; in short: as §1
[3] = system: Blood; test: Biodistribution in CD1 mouse blood assessed per gram of wet tissue at 400 to 600 kBq, iv after 30 mins post-injection by gamma counting; type: ADME, organism-based; conditions: in vivo, 0.5 h; in short: as §1
[4] = system: Kidney; test: Biodistribution in CD1 mouse kidney assessed per gram of wet tissue at 400 to 600 kBq, iv after 60 mins post-injection by gamma counting in presence of 1 mg/kg, ip sigma 1/sigma 2 receptor antagonist haloperidol treated before compound addition; type: organism-based; design: dose 1 mg/kg, route intravenous; conditions: in vivo, 1 h
In short: (§2)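 Blocking arm in fasted female CD-1 mice (n=5). […] Animals were killed at 60 min post-injection, and organs were weighed and γ-counted as % ID/g wet tissue. Percent change was taken against the 60 min control group, with two-tailed unpaired Student's t test.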

[5] = Biodistribution in CD1 mouse urine assessed as per gram of wet bladder at 400 to 600 kBq, iv after 120 mins post-injection by gamma counting; type: ADME, organism-based; conditions: in vivo, 2 h
In short: (§3)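 Female CD-1 mice (~8-12 weeks, 20-28 g), habituated ≥48 h and fasted 24 h with water available. The [18F] tracer (>150 GBq/μmol at end of synthesis) was given in 200 μL saline into the tail vein of conscious animals. At each time point, n=4-5, mice were anaesthetised, blood and urine sampled, then killed by cervical dislocation. Organs were weighed and γ-counted, and values calculated as % ID/g wet tissue.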

[6] = system: Cerebellum; test: Biodistribution in CD1 mouse cerebellum assessed per gram of wet tissue at 400 to 600 kBq, iv after 5 mins post-injection by gamma counting; type: ADME, organism-based; conditions: in vivo; in short: as §1
[7] = system: Pancreas; test: Biodistribution in CD1 mouse pancreas assessed per gram of wet tissue at 400 to 600 kBq, iv after 5 mins post-injection by gamma counting; type: ADME, organism-based; conditions: in vivo; in short: as §3
[8] = Ratio of drug level in cerebellum to plasma in CD1 mouse at 400 to 600 kBq, iv after 30 mins post-injection; type: ADME, organism-based
In short: (§4)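 Female CD-1 mice (~8-12 weeks, 20-28 g), fasted 24 h with free water; 400-600 kBq tracer in 200 μL saline by tail vein into conscious animals. Killed at set times pi (n=4-5 per time); blood and organs weighed, γ-counted, expressed as % ID/g wet tissue; ratio from cerebellum and plasma uptake.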

[9] = system: Cerebellum; test: Biodistribution in CD1 mouse cerebellum assessed per gram of wet tissue at 400 to 600 kBq, iv after 60 mins post-injection by gamma counting in presence of 1 mg/kg, ip sigma 1/sigma 2 receptor antagonist haloperidol treated before compound addition; type: organism-based; design: dose 1 mg/kg, route intravenous; conditions: in vivo, 1 h; in short: as §2
[10] = system: Lung; test: Biodistribution in CD1 mouse lung assessed per gram of wet tissue at 400 to 600 kBq, iv after 120 mins post-injection by gamma counting; type: ADME, organism-based; conditions: in vivo, 2 h; in short: as §3
[11] = Chemical stability assessed as occurrence of defluorination by radio-TLC and analytical radio-HPLC; type: physicochemical
[12] = system: Brain; test: Biodistribution in CD1 mouse brain assessed per gram of wet tissue at 400 to 600 kBq, iv after 120 mins post-injection by gamma counting; type: ADME, organism-based; conditions: in vivo, 2 h; in short: as §1
[13] = Biodistribution in CD1 mouse urine assessed per gram of wet bladder at 400 to 600 kBq, iv after 60 mins post-injection by gamma counting in presence of 1 mg/kg, ip sigma 1/sigma 2 receptor antagonist haloperidol treated before compound addition; type: organism-based; design: route intravenous; conditions: in vivo, 1 h
In short: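 They were killed at 60 min pi, and organs were weighed and γ-counted as % ID/g wet tissue. Comparison with controls used Student's t test (independent, two-tailed).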

[14] = system: Liver; test: Metabolic stability in CD1 mouse liver homogenate assessed as formation of 3-(3-Fluoropropyl)-3H-spiro[[2]benzofuran-1,4'-piperidine], 4-((3-(3-fluoropropyl)-3H-spiro[isobenzofuran-1,4'-piperidine]-1'-yl)methyl)phenol and 1-(1'-benzyl-3H-spiro[isobenzofuran-1,4'-piperidine]-3-yl)-3-fluoropropan-2-ol at 200 to 300 MBq, iv after 45 mins postinjection by radio-HPLC and radio-TLC; type: ADME, organism-based; conditions: in vivo, 0.75 h
In short: (§5)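 Mice received 200-300 MBq [18F] tracer in 200 μL 0.9% saline via the tail vein, and samples were taken at 45 and 60 min (n=2 per time). Plasma was obtained by centrifugation (2000g, 4 °C, 10 min); brain and liver were homogenised in ice-cold 50 mM TRIS-HCl pH 7.4. Samples were precipitated with ice-cold MeCN and centrifuged (4000g, 4 °C, 15 min), and supernatants were analysed by gradient radio-HPLC and radio-TLC, with HPLC fractions γ-counted.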

[15] = system: Pancreas; test: Biodistribution in CD1 mouse pancreas assessed per gram of wet tissue at 400 to 600 kBq, iv after 30 mins post-injection by gamma counting; type: ADME, organism-based; conditions: in vivo, 0.5 h; in short: as §3
[16] = Drug uptake in CD1 mouse adrenal gland at 400 to 600 kBq, iv after 120 mins post-injection by gamma counting relative to initial uptake; type: ADME, organism-based; conditions: in vivo, 2 h
In short: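 Organ % ID/g was measured by γ-counting after tail-vein injection of 400-600 kBq [18F] tracer in saline to fasted female CD-1 mice (n=4-5 per time). The 120 min pi value is expressed relative to the initial (5 min pi) uptake.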

[17] = system: Intestine; test: Biodistribution in CD1 mouse intestine assessed per gram of wet tissue at 400 to 600 kBq, iv after 60 mins post-injection by gamma counting in presence of 1 mg/kg, ip sigma 1/sigma 2 receptor antagonist haloperidol treated before compound addition; type: organism-based; design: dose 1 mg/kg, route intravenous; conditions: in vivo, 1 h; in short: as §2
[18] = system: Brain; test: Biodistribution in CD1 mouse brain assessed per gram of wet tissue at 400 to 600 kBq, iv after 5 mins post-injection by gamma counting; type: ADME, organism-based; conditions: in vivo; in short: as §1
[19] = Biodistribution in CD1 mouse adrenal gland assessed per gram of wet tissue at 400 to 600 kBq, iv after 60 mins post-injection by gamma counting; type: ADME, organism-based; conditions: in vivo, 1 h; in short: as §1
[20] = Metabolic stability in CD1 mouse urine assessed as formation of hydrophilic and lipophilioc radiometabolite at 200 to 300 MBq, iv after 45 mins post-injection by radio-HPLC and radio-TLC; type: ADME, organism-based; conditions: in vivo, 0.75 h
[21] = Biodistribution in CD1 mouse urine assessed as per gram of wet bladder at 400 to 600 kBq, iv after 60 mins post-injection by gamma counting; type: ADME, organism-based; conditions: in vivo, 1 h; in short: as §3
[22] = Metabolic stability in CD1 mouse brain at 200 to 300 MBq, iv after 60 mins post-injection by supelcosil C18 HPLC and TLC-radiochromatography; type: ADME, organism-based; conditions: read-out: Stability; in short: as §5
[23] = Ratio of drug level in cerebellum to plasma in CD1 mouse at 400 to 600 kBq, iv after 120 mins post-injection; type: ADME, organism-based; in short: as §4
[24] = system: Liver; test: Biodistribution in CD1 mouse liver assessed per gram of wet tissue at 400 to 600 kBq, iv after 5 mins post-injection by gamma counting; type: ADME, organism-based; conditions: in vivo; in short: as §3
[25] = system: Stomach; test: Biodistribution in CD1 mouse stomach assessed per gram of wet tissue at 400 to 600 kBq, iv after 120 mins post-injection by gamma counting; type: ADME, organism-based; conditions: in vivo, 2 h; in short: as §3

[18F]CCCC1OC2(CCN(Cc3ccccc3)CC2)c2ccccc21 (stereo not given)
Drug uptake [1]: 3.18 %ID
Drug uptake [2]: 3.4 %ID
Drug uptake [3]: 0.56 %ID
Drug uptake [4]: 3.42 %ID
Drug uptake [5]: 49.2 %ID
Drug uptake [6]: 4.62 %ID
Drug uptake [7]: 8.76 %ID
Kp at 0.5 h [8]: 3.86
Drug uptake [9]: 0.63 %ID
Drug uptake [10]: 3.37 %ID
Stability [11]: Stable
Drug uptake [12]: 2.14 %ID
Drug uptake [13]: 22.5 %ID
Activity [14]: 45%
Drug uptake [15]: 12.8 %ID
Drug uptake [16]: > 70%
Drug uptake [17]: 6.6 %ID
Drug uptake [18]: 3.66 %ID
Drug uptake [19]: 7.78 %ID
Activity [20]: 98%
Drug uptake [21]: 7.84 %ID
remaining at 1 h [22]: ≥ 95%
Kp at 2 h [23]: 5.48
Drug uptake [24]: 5.54 %ID
Drug uptake [25]: 3.12 %ID
